ChEMBL document CHEMBL3603821, “Optimization of N-aryl-6-methoxy-1,2,3,4-tetrahydroquinolines as tubulin polymerization inhibitors” (Bioorg Med Chem, 2015)
pIC50: −log10 of the molar value. Values after ≈ are worked out from the molar mass of the structure shown.

Key:
[1] = test system: A549; assay: Antiproliferative activity against human A549 cells assessed as cell growth inhibition by SRB assay; assay type: functional
Outline: (§1)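 SRB assay in a human tumor cell line panel (A-549 lung, KB nasopharyngeal, P-glycoprotein-overexpressing KBvin, DU145 prostate).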

[2] = molecular target: T1, Tubulin (Homo sapiens) (UniProt P68371+Q9H4B7+P0DPH7+P68366+Q13509+Q71U36+P04350+Q3ZCM7+P07437+P68363+Q9BQE3+Q6PEY2+Q13885+Q9BVA1+Q9BUF5); assay: Displacement of [3H]-colchicine from tubulin (unknown origin) at 1 uM after 10 mins; assay type: protein-complex assay
Outline: (§2)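 Radioligand binding competition: 1.0 μM tubulin incubated with 5.0 μM [3H]colchicine plus inhibitor at 5.0 or 1.0 μM for 10 min at 37 °C. At that point control binding is about 40–60% of maximum. Result is percent inhibition of colchicine binding ± SD.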

[3] = molecular target: Tubulin; assay: Inhibition of tubulin (unknown origin) assembly pre-incubated for 15 mins before GTP addition measured after 20 mins by turbidimetry; assay type: protein-complex assay, Homo sapiens
[4] = Aqueous solubility of the compound at pH 7.4 by HPLC-UV method; assay type: physicochemical; details: buffer
[5] = molecular target: T1, Tubulin (Homo sapiens); assay: Displacement of [3H]-colchicine from tubulin (unknown origin) at 5 uM after 10 mins; assay type: protein-complex assay; outline: as §2
[6] = test system: KB; assay: Antiproliferative activity against human KB cells assessed as cell growth inhibition by SRB assay; assay type: functional
[7] = Octanol/water partition coefficient, log P of the compound after 24 hrs by HPLC analysis; assay type: physicochemical
Outline: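 Log P measured at pH 7.4 with HPLC-UV on a C18 column (4.6 × 150 mm, 5 μm). Eluent MeOH/water 80:20 containing 0.04% ammonium acetate, run at 0.8 mL/min, with detection at 254 nm. Value given as mean ± SD of three separate experiments.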

[8] = test system: DU-145; assay: Antiproliferative activity against human DU145 cells assessed as cell growth inhibition by SRB assay; assay type: functional; outline: as §1
[9] = Antiproliferative activity against human vincristine-resistant KBVIN cells expressing P-glycoprotein assessed as cell growth inhibition by SRB assay; assay type: functional; outline: as §1

Row | SMILES | GI50 [1] [µM] | inhibition [2] [%] | pIC50 [3] | solubility [4] [µg/mL] | inhibition [5] [%] | GI50 [6] [µM] | logP [7] | GI50 [8] [µM] | GI50 [9] [µM]
1 | COc1ccc2c(c1)CCCN2c1nc(NC2CC2)nc2ccccc12 | 0.016 | 56 | 5.89 | 2.55 (≈ 7.36 µM) | 89 | 0.013 | 4.13 | 0.016 | –
2 | CC(=O)O[C@H]1C(=O)[C@@]2(C)[C@H]([C@H](OC(=O)c3ccccc3)[C@]3(O)C[C@H](OC(=O)[C@H](O)[C@@H](NC(=O)c4ccccc4)c4ccccc4)C(C)=C1C3(C)C)[C@]1(OC(C)=O)CO[C@@H]1C[C@@H]2O [PACLITAXEL] | 0.0076 | – | – | – | – | 0.0064 | – | 0.006 | 1.21
3 | COc1ccc2c(c1)CCCN2c1cccc2cccnc12 | 12.1 | – | < 4.70 | – | – | 16.2 | – | 12.8 | 8.71
4 | COc1ccc(/C=C\c2cc(OC)c(OC)c(OC)c2)cc1O [COMBRETASTATIN A4] | 0.0841 | – | – | – | – | 0.0036 | – | – | 0.0012
5 | COc1ccc2c(c1)CCCN2c1nc(NCCCO)nc2ccccc12 | 0.016 | 49 | 6.07 | 75.6 (≈ 207 µM) | 78 | 0.018 | 3.43 | 0.02 | 0.019
6 | COc1ccc2c(c1)CCCN2c1ncnc2ccccc12 | 0.018 | 69 | 5.89 | – | 91 | 0.014 | – | – | 0.019
7 | COc1ccc2c(c1)CCCN2c1cncc2ccccc12 | 1.95 | – | 5.48 | – | 39 | 1.48 | – | 0.92 | 1.54
8 | COc1ccc2c(c1)CCCN2c1nc(N(C)C)nc2ccccc12 | 0.17 | – | – | – | – | 0.14 | – | 0.15 | 0.2
9 | COc1ccc2c(c1)CCCN2c1nc(F)nc2[nH]cnc12 | 23.6 | – | – | – | – | > 33 | – | 25.5 | 27.1
10 | COc1ccc2c(c1)CCCN2c1nc(NC2CCCC2)nc2ccccc12 | 1.34 | – | 5.24 | – | 29 | 1.19 | – | 1.29 | 1.42
11 | COc1ccc2c(c1)CCCN2c1nccc2ccccc12 | 2.08 | – | 5.59 | – | 37 | 1.72 | – | 1.47 | 1.64
12 | COc1ccc2c(c1)CCCN2c1nc(OC)nc2ccccc12 | 0.024 | – | – | – | – | 0.026 | – | 0.021 | 0.03
13 | COc1ccc2c(c1)CCCN2c1nc(N)nc2[nH]cnc12 | 19.4 | – | – | – | – | 17.5 | – | 18 | 18.9
14 | COc1ccc2c(c1)CCCN2c1ncnc2[nH]cnc12 | > 35 | – | – | – | – | > 35 | – | > 35 | > 35
15 | COc1ccc2c(c1)CCCN2c1ccnc2ccccc12 | 0.2 | – | – | – | – | 0.16 | – | 0.18 | 0.18
